Measured values reported in ChEMBL document CHEMBL4190252, “Synthesis, antitumor activity and CDK1 inhibiton of new thiazole nortopsentin analogues” (Eur J Med Chem, 2017).
Activity calls are given as the source filed them. The rule behind the calls is not given here.

What was measured:
MDA-MB-435 = test: Growth inhibition of human MDA-MB-435 cells incubated for 48 hrs by sulforhodamine B assay; assay type: functional; settings: MDA-MB-435, 48 h
Outline: (§1)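 NCI full panel screen: five 10-fold dilutions (10^-4–10^-8 M). GI50 is the molar concentration giving 50% inhibition of net cell growth.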

CCRF-CEM = test: Growth inhibition of human CCRF-CEM cells incubated for 48 hrs by sulforhodamine B assay; assay type: functional; outline: as §1
UO-31 = test: Growth inhibition of human UO31 cells incubated for 48 hrs by sulforhodamine B assay; assay type: functional; settings: UO-31, 48 h
Outline: (§2)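 NCI full-panel human tumour cell screen. Cells were exposed to five 10-fold dilutions from 10^-4 to 10^-8 M. GI50 is the molar concentration giving 50% inhibition of net cell growth, and a mean graph midpoint was calculated across the panel.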

MCF7 [1] = test: Cell cycle arrest in human MCF7 cells assessed as increase in accumulation at G2/M phase at GI50 concentration after 48 hrs by propidium iodide-staining based flow cytometry; assay type: functional
Outline: (§3)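 Cells were trypsinized, washed in cold PBS, and 1 x 10^6 cells stained with 20 µg/ml PI plus 200 µg/ml RNase for 30 min at room temperature in the dark. At least 1x 10^4 cells were analysed by flow cytometry. Mean±SD of three experiments in triplicate.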

SF-268 = test: Growth inhibition of human SF268 cells incubated for 48 hrs by sulforhodamine B assay; assay type: functional; settings: SF-268, 48 h; outline: as §1
U-251 = test: Growth inhibition of human U251 cells incubated for 48 hrs by sulforhodamine B assay; assay type: functional; settings: U-251, 48 h; outline: as §2
HCC 2998 = test: Growth inhibition of human HCC2998 cells incubated for 48 hrs by sulforhodamine B assay; assay type: functional; settings: HCC 2998, 48 h; outline: as §1
MCF7 [2] = test: Cell cycle arrest in human MCF7 cells assessed as reduction in accumulation at S phase at GI50 concentration after 48 hrs by propidium iodide-staining based flow cytometry; assay type: functional; outline: as §3
MCF7 [3] = test: Induction of apoptosis in human MCF7 cells assessed as late apoptotic cells at 2 x 10^-6 M after 72 hrs by Annexin V/propidium iodide double staining-based flow cytometry (reference value: 0%); assay type: functional
Outline: (§4)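 MCF-7 cells were grown in RPMI with 10% FBS, 2 mM L-glutamine and antibiotics at 37 °C in 5% CO2. They were seeded at 2.0 x 10^5 cells/cm2 in triplicate, left to adhere overnight, then treated for 72 h; DMSO 0.1% served as vehicle. Trypsinised cells at 2.0 x 10^5/mL were stained with annexin V-FITC and PI for 15 min at room temperature in the dark. At least 1.0 x 10^4 cells were gated into viable, early apoptotic, late apoptotic and necrotic quadrants.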

M14 = test: Growth inhibition of human M14 cells incubated for 48 hrs by sulforhodamine B assay; assay type: functional; settings: M14, 48 h; outline: as §1
DU-145 = test: Growth inhibition of human DU145 cells incubated for 48 hrs by sulforhodamine B assay; assay type: functional; settings: DU-145, 48 h; outline: as §1
MCF7 [4] = test: Induction of apoptosis in human MCF7 cells assessed as early apoptotic cells at 2 x 10^-6 M after 72 hrs by Annexin V/propidium iodide double staining-based flow cytometry (reference value: 1%); assay type: functional; outline: as §4
Caco-2 = test: Cytotoxicity against human Caco2 cells assessed as reduction in cell viability after 72 hrs by MTT assay; assay type: cell-based; settings: caco-2, 72 h
Outline: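 Caco-2 cells grown in RPMI with 10% FBS and L-glutamine, then treated 15 days after confluence, once differentiated into normal intestinal-like cells. Seeded at 2 × 10^4 cells/well and exposed 72 h to 5–100 µM, DMSO 0.1% vehicle. MTT 2 h at 37 °C, formazan in DMSO, absorbance 570 nm. Vehicle control = 100%; LC50 from viability-versus-concentration plot. At least three experiments in triplicate.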

HOP-92 = test: Growth inhibition of human HOP92 cells incubated for 48 hrs by sulforhodamine B assay; assay type: functional; settings: HOP-92, 48 h; outline: as §1
MDA-MB-231 = test: Growth inhibition of human MDA-MB-231 cells incubated for 48 hrs by sulforhodamine B assay; assay type: functional; settings: MDA-MB-231, 48 h; outline: as §1
[5] = Selectivity index, ratio of LC50 for human Caco2 cells to GI50 for human MCF7 cells; assay type: toxicity; settings: Caco2 cells (LC50) and MCF7 cells (GI50), read-out: Selectivity Index
Outline: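 Caco-2 cells were differentiated to a normal intestinal-like state for 15 days after confluence, seeded at 2 x 10^4 cells/well in RPMI, and treated with 5–100 µM for 72 h. MTT was added for 2 h at 37 °C, formazan was dissolved in DMSO and read at 570 nm. LC50 came from viability-versus-concentration plots, with at least three experiments in triplicate. SI is the Caco-2 LC50 divided by the MCF-7 GI50.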

UACC-257 = test: Growth inhibition of human UACC257 cells incubated for 48 hrs by sulforhodamine B assay; assay type: functional; settings: UACC-257, 48 h; outline: as §2
ACHN = test: Growth inhibition of human ACHN cells incubated for 48 hrs by sulforhodamine B assay; assay type: functional; outline: as §1
NCI-H460 = test: Growth inhibition of human NCI-H460 cells incubated for 48 hrs by sulforhodamine B assay; assay type: functional; settings: NCI-H460, 48 h; outline: as §1
SF-539 = test: Growth inhibition of human SF539 cells incubated for 48 hrs by sulforhodamine B assay; assay type: functional; settings: SF-539, 48 h; outline: as §1
SNB-75 = test: Growth inhibition of human SNB75 cells incubated for 48 hrs by sulforhodamine B assay; assay type: functional; settings: SNB-75, 48 h; outline: as §2
MCF7 [6] = test: Induction of apoptosis in human MCF7 cells assessed as viable cells at 2 x 10^-6 M after 72 hrs by Annexin V/propidium iodide double staining-based flow cytometry (reference value: 98.9%); assay type: functional; settings: MCF7, 72 h, read-out: Activity; outline: as §4
CAKI-1 = test: Growth inhibition of human Caki1 cells incubated for 48 hrs by sulforhodamine B assay; assay type: functional; settings: CAKI-1, 48 h; outline: as §1
MCF7 [7] = test: Induction of apoptosis in human MCF7 cells assessed as necrotic cells at 2 x 10^-6 M after 72 hrs by Annexin V/propidium iodide double staining-based flow cytometry (reference value: 0.1%); assay type: functional; outline: as §4
MCF7 [8] = test: Growth inhibition of human MCF7 cells incubated for 48 hrs by sulforhodamine B assay; assay type: functional; settings: MCF7, 48 h; outline: as §1
KM12 = test: Growth inhibition of human KM12 cells incubated for 48 hrs by sulforhodamine B assay; assay type: functional; settings: KM12, 48 h; outline: as §1
OVCAR-4 = test: Growth inhibition of human OVCAR4 cells incubated for 48 hrs by sulforhodamine B assay; assay type: functional; settings: OVCAR-4, 48 h; outline: as §1
EKVX = test: Growth inhibition of human EKVX cells incubated for 48 hrs by sulforhodamine B assay; assay type: functional; outline: as §1
786-0 = test: Growth inhibition of human 786-0 cells incubated for 48 hrs by sulforhodamine B assay; assay type: functional; settings: 786-0, 48 h; outline: as §1
MOLT-4 = test: Growth inhibition of human MOLT4 cells incubated for 48 hrs by sulforhodamine B assay; assay type: functional; settings: MOLT-4, 48 h; outline: as §1
RPMI-8226 = test: Growth inhibition of human RPMI8226 cells incubated for 48 hrs by sulforhodamine B assay; assay type: functional; settings: RPMI-8226, 48 h; outline: as §1
MCF7 [9] = test: Induction of apoptosis in human MCF7 cells assessed as early apoptotic cells at 5 x 10^-8 M after 72 hrs by Annexin V/propidium iodide double staining-based flow cytometry (reference value: 1%); assay type: functional; outline: as §4

SMILES | GI50 (MDA-MB-435) [µM] | GI50 (UO-31) [µM] | Activity (MCF7 [1]) | GI50 (SF-268) [µM] | GI50 (U-251) [µM] | GI50 (HCC 2998) [µM] | GI50 (M14) [µM] | LC50 (Caco-2) [µM] | GI50 (HOP-92) [µM] | GI50 (MDA-MB-231) [µM] | GI50 (ACHN) [µM] | GI50 (NCI-H460) [µM] | GI50 (SF-539) [µM] | GI50 (SNB-75) [µM] | GI50 (CAKI-1) [µM] | GI50 (MCF7 [8]) [µM] | GI50 (KM12) [µM] | GI50 (OVCAR-4) [µM] | GI50 (EKVX) [µM] | GI50 (786-0) [µM] | other results
COCCn1cc(-c2csc(-c3c[nH]c4ccccc34)n2)c2cccnc21 | 0.86 | 4.15 | Active | 6.98 | 6.12 | 4.08 | 3.22 | 71.4 | 14.9 | 5.05 | 5.6 | 3.4 | 5.91 | 1.43 | 8.36 | 1.74 | 0.76 | 1.76 | 2 | 6.25 | GI50 (CCRF-CEM): > 100 µM; Activity (MCF7 [2]): Active; Activity (MCF7 [3]): 0%; GI50 (DU-145): 15.4 µM; Activity (MCF7 [4]): 46.5%; selectivity ratio [5]: 41; GI50 (UACC-257): > 100 µM; viability at 2 µM (MCF7 [6]): 53.4%; Activity (MCF7 [7]): 0.1%
COCCn1cc(-c2csc(-c3c[nH]c4ccc(F)cc34)n2)c2cccnc21 | 0.9 | 4.41 | Active | 7.67 | 5.14 | 4.54 | 3.14 | 96.1 | 6.29 | 2.59 | 5.27 | 3.38 | 8.86 | 2.97 | 9.54 | 2.09 | 1.77 | 2.59 | 1.98 | 5.12 | Activity (MCF7 [2]): Active; Activity (MCF7 [3]): 0%; GI50 (DU-145): 18.8 µM; Activity (MCF7 [4]): 29.2%; selectivity ratio [5]: 46; GI50 (MOLT-4): 5.56 µM; viability at 2 µM (MCF7 [6]): 70.7%; Activity (MCF7 [7]): 0.1%
COCCn1cc(-c2nc(-c3c[nH]c4ncccc34)cs2)c2cc(OC)ccc21 | 6.41 | 2.31 | Active | 4.42 | 4.43 | 4.81 | 5.82 | < 100 | 0.99 | 2.02 | 3.08 | 1.32 | 3.99 | 1.1 | 4.36 | 0.05 | 0.16 | 0.03 | 0.07 | 3.44 | GI50 (CCRF-CEM): 6.7 µM; GI50 (RPMI-8226): 7.09 µM; Activity (MCF7 [2]): Active; GI50 (DU-145): 4.28 µM; GI50 (UACC-257): 4.26 µM; GI50 (MOLT-4): 6.02 µM; Activity (MCF7 [9]): 54.2%
COCCn1cc(-c2csc(-c3c[nH]c4ccc(Br)cc34)n2)c2cccnc21 | 4.12 | 3.1 |  |  | 6.18 | 3.8 | 3.27 | 83.3 | 4.39 | 2.65 | 3.04 | 3.07 | 7.34 | 4.72 | 5.21 | 1.79 | 2.74 | 2.74 | 2.05 | 4.03 | GI50 (RPMI-8226): 5.14 µM; Activity (MCF7 [3]): 0%; Activity (MCF7 [4]): 36.3%; selectivity ratio [5]: 46; GI50 (UACC-257): 8.69 µM; GI50 (MOLT-4): 3.87 µM; viability at 2 µM (MCF7 [6]): 63.6%; Activity (MCF7 [7]): 0.1%
